Test results from ChEMBL document CHEMBL3352316, “Optimization of physicochemical properties and safety profile of novel bacterial topoisomerase type II inhibitors (NBTIs) with activity against Pseudomonas aeruginosa” (Bioorg Med Chem, 2014).
In brackets after ≈: the same amount, converted by molar mass.

Experiments:
Escherichia coli = assay: Antimicrobial activity against Escherichia coli W3110 after 18 to 20 hrs by broth microdilution; assay type: functional; settings: K-12 substr. W3110
Outline: (§1)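 Broth microdilution followed CLSI guidelines in Mueller Hinton broth. Inocula were grown 18–20 h at 35 °C on blood agar. Compound in DMSO was tested in doubling dilutions from 64 to 0.06 µg/mL, at 2% DMSO final. Plates were incubated 18–20 h and read at OD 620 nm. MIC was taken as the concentration giving >90% growth inhibition.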

Staphylococcus aureus = assay: Antimicrobial activity against methicillin-susceptible Staphylococcus aureus after 18 to 20 hrs by broth microdilution; assay type: functional; outline: as §1
[1] = Inhibition of Escherichia coli topoisomerase IV ATPase activity
[2] = Half life in rat at 10 mg/kg, iv; assay type: ADME, organism-based; set-up: dose 10 mg/kg, route intravenous; settings: in vivo
Outline: (§2)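 Male rats (Wistar Han) and Beagle dogs received 10 mg/kg as a 15 min iv infusion. Serial 200 µL whole-blood samples were taken from 0 to 24 h. Plasma levels were measured by LC–MS/MS against a standard curve after methanol protein precipitation. Parameters were estimated non-compartmentally.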

[3] = Volume of distribution in beagle dog at 10 mg/kg, iv; assay type: ADME, organism-based, Canis lupus familiaris; set-up: dose 10 mg/kg, route intravenous; settings: in vivo; outline: as §2
[4] = AUC in beagle dog at 10 mg/kg, iv; assay type: ADME, organism-based, Canis lupus familiaris; set-up: dose 10 mg/kg, route intravenous; settings: plasma; outline: as §2
Pseudomonas aeruginosa [5] = assay: Antimicrobial activity against Pseudomonas aeruginosa PAO1 in neutropenic mouse thigh infection model assessed as log reduction in CFU at 100 mg/kg/day, ip bid q12 regime starting 2 hrs after infection measured 24 hrs post start of treatment relative to control; assay type: functional; settings: route intraperitoneal
Outline: (§3)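 CD-1 mice made neutropenic with intraperitoneal cyclophosphamide 4 days (150 mg/kg) and 1 day (100 mg/kg) before thigh infection with P. aeruginosa PAO1, target inoculum 5 × 10⁵ CFU. Groups of five dosed ip in 5% dextrose with lactic acid pH 5.0. Vehicle-only group included. Thighs removed 24 h after treatment start, weighed, homogenized and plated on tryptic soy agar, 37 °C overnight. Log CFU/g reduction is relative to starting inoculum.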

Pseudomonas aeruginosa [6] = assay: Antimicrobial activity against Pseudomonas aeruginosa PAO1 in neutropenic mouse thigh infection model assessed as log reduction in CFU at 150 mg/kg/day, ip bid q12 regime starting 2 hrs after infection measured 24 hrs post start of treatment relative to control; assay type: functional; settings: route intraperitoneal; outline: as §3
[7] = AUC(infinity) in neutropenic mouse at 150 mg/kg/day, ip bid of total 12 doses; assay type: ADME, organism-based; set-up: dose 150 mg/kg/day, time infinity, route intraperitoneal; settings: plasma
Outline: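 CD-1 mice were made neutropenic with ip cyclophosphamide, 150 mg/kg at day −4 and 100 mg/kg at day −1, then infected in the thigh with P. aeruginosa PAO1. Dosing was ip, bid q12 from 2 h post-infection, in 5% dextrose with lactic acid pH 5.0. Groups of three mice were killed at timed intervals and cardiac-puncture plasma was analysed by LC–MS/MS.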

[8] = target: 5-hydroxytryptamine receptor 4 (Homo sapiens) (UniProt Q13639); assay: Inhibition of 5-HT4 receptor (unknown origin) at 30 uM
Chain of 5-hydroxytryptamine receptor 4 (Homo sapiens) (Q13639 whole entry): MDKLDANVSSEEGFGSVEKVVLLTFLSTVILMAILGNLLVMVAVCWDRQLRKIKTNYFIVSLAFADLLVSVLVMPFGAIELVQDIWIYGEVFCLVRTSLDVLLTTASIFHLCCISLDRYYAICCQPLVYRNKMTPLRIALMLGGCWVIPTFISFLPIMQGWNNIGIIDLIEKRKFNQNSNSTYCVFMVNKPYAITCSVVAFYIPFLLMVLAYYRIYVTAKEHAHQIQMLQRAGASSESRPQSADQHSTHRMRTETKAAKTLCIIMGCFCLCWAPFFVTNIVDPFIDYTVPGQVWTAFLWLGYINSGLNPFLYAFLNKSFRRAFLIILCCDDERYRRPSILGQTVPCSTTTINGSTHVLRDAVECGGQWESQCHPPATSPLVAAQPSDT

[9] = target: Sodium-dependent serotonin transporter (Homo sapiens) (UniProt P31645); assay: Inhibition of SERT (unknown origin) at 30 uM
Chain of Sodium-dependent serotonin transporter (Homo sapiens) (P31645 whole entry, looked up): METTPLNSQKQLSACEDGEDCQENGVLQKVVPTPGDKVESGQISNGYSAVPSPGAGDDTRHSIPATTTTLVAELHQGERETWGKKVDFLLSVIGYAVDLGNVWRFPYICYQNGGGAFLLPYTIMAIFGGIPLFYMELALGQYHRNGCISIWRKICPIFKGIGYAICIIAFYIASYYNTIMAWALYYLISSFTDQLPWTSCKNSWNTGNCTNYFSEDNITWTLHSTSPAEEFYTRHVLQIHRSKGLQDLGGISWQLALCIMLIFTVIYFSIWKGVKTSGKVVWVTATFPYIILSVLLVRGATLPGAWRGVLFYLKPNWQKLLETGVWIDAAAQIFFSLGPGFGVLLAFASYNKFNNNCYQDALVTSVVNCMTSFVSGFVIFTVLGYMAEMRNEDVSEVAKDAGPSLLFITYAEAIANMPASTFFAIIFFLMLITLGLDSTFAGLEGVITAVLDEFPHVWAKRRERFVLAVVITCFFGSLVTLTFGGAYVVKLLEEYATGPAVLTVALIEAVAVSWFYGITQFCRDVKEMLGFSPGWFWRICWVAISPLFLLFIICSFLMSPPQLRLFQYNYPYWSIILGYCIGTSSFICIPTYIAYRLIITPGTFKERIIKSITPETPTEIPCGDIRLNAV

[10] = target: Voltage-dependent T-type calcium channel subunit alpha-1H (Homo sapiens, UniProt O95180); assay: Inhibition of […] channel Cav3.2 (unknown origin)
Chain of Voltage-dependent T-type calcium channel subunit alpha-1H (O95180 whole entry): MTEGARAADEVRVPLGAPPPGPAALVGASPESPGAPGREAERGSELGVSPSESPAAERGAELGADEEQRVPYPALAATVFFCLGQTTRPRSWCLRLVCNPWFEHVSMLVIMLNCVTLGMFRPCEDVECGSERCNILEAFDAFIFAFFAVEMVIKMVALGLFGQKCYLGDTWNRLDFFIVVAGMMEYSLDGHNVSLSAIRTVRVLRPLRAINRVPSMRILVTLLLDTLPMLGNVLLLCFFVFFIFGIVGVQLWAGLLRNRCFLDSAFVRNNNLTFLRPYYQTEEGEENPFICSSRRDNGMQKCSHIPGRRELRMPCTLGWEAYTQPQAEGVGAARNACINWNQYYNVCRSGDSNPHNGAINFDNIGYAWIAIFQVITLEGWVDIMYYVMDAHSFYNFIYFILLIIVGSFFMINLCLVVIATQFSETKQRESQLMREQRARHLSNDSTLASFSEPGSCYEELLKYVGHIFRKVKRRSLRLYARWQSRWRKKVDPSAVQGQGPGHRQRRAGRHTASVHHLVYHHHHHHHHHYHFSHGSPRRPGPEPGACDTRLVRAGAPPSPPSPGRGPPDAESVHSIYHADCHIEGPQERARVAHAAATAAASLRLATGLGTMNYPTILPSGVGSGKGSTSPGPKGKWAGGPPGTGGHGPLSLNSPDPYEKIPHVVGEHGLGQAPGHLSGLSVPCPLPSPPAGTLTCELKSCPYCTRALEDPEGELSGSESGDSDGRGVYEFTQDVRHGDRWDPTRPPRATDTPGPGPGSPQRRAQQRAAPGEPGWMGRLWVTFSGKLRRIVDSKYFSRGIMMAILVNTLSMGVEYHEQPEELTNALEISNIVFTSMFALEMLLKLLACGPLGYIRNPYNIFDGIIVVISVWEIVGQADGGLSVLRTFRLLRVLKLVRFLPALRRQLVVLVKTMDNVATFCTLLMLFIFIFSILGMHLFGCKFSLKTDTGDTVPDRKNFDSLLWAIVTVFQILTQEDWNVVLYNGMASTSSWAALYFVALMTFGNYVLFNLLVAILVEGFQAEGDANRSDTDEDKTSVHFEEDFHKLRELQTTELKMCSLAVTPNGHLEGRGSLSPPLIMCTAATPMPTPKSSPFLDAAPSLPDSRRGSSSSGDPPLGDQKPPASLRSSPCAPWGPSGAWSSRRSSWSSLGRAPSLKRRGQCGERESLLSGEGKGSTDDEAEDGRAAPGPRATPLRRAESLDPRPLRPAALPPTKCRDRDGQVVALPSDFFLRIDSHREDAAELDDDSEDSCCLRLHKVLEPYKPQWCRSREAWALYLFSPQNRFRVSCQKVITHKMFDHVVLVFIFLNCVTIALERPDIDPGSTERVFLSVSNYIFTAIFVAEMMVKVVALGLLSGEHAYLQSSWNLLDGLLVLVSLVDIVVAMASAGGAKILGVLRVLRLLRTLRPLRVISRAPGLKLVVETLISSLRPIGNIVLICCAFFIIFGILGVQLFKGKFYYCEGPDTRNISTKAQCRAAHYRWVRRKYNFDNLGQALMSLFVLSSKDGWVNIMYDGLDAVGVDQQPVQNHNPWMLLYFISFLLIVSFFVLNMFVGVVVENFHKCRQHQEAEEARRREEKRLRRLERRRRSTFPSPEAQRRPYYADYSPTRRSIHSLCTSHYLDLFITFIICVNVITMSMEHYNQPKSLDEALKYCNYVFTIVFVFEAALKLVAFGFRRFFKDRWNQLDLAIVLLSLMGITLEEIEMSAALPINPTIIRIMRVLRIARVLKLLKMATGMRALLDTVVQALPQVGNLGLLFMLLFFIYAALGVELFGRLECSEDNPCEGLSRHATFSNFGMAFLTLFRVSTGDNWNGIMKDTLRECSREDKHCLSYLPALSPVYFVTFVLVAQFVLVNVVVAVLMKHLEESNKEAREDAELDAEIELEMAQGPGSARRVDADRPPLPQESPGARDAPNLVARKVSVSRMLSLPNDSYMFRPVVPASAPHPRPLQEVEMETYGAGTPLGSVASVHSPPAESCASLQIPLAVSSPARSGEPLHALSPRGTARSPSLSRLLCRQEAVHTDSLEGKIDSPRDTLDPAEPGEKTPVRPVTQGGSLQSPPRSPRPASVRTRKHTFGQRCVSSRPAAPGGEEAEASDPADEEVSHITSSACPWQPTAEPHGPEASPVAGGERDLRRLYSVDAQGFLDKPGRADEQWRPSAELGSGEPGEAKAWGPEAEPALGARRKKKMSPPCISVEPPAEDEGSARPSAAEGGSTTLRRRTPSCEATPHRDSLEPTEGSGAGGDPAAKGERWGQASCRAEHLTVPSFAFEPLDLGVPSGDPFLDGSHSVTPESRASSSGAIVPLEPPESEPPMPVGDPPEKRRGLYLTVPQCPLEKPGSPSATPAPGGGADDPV
Outline: (§4)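 Automated IonWorks patch clamp was run on CHO or HEK cells expressing each channel. A channel-specific voltage pulse was applied before compound and again about 3 min after addition.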

[11] = target: T1, Potassium/sodium hyperpolarization-activated cyclic nucleotide-gated channel 4 (Homo sapiens, UniProt Q9Y3Q4); assay: Inhibition of potassium channel HCN4 (unknown origin); outline: as §4
T1 sequence (Q9Y3Q4 whole entry): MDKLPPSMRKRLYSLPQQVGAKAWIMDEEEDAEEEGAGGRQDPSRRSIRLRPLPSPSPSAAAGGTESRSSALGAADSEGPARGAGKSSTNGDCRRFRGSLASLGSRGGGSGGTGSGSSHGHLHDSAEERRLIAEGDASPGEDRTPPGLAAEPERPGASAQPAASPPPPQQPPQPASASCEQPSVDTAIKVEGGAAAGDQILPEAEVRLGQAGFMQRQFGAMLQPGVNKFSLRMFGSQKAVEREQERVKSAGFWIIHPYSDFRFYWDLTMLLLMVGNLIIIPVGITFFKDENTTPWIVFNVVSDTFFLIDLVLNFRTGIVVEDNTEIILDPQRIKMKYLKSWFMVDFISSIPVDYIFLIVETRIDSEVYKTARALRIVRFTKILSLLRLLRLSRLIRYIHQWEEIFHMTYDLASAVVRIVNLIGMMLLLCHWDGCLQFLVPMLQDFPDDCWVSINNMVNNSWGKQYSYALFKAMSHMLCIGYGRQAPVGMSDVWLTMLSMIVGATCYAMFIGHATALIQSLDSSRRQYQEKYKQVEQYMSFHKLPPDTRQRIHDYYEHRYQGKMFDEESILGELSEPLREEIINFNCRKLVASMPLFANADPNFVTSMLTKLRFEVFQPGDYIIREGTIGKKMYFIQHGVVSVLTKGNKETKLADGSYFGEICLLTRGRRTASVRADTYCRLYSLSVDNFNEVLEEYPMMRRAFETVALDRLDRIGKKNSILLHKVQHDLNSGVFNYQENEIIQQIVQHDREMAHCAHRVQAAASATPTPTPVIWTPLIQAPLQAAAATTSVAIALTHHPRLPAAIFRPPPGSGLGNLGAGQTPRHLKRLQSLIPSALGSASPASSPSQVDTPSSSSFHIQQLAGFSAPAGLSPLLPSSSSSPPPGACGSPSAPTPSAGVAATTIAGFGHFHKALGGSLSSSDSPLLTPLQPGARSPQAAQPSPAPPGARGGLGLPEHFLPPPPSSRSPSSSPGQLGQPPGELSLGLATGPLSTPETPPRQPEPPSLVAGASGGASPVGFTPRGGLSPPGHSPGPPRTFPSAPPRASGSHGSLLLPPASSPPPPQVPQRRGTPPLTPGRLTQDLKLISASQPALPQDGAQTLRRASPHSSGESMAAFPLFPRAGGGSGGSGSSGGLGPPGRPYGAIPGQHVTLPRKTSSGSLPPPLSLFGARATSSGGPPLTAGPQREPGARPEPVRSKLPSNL

Canis familiaris = assay: Cardiotoxicity in telemetered dog assessed as prolongation of QTc interval at 56 uM, iv as 1 hr infusion; assay type: toxicity, organism-based, Canis lupus familiaris; settings: in vivo, 4 h, in the assay text read “4 hr infusion” for “1 hr infusion”
Outline: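 Dogs were dosed by iv infusion in vehicle adjusted to pH 4. ECG intervals were measured and QTcR was corrected for heart rate by individual-animal correction. % change in QTcR was taken against the matched time point of the same animal on vehicle. Infusion was 1 h at 5 mL/kg/h (5% dextrose) or 4 h at 2 mL/kg/h (5% mannitol/0.1 M tartaric acid), with readings at infusion end.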

[12] = Ratio of fAUC to MIC in Pseudomonas aeruginosa PAO1 in neutropenic mouse thigh infection model at 200 mg/kg/day, ip bid q12h starting 2 h post infection; settings: route intraperitoneal
[13] = Ratio of fAUC to MIC in Pseudomonas aeruginosa PAO1 in neutropenic mouse thigh infection model at 100 mg/kg/day, ip bid of total 12 doses starting 2 h post infection; settings: route intraperitoneal

| MIC90 (Escherichia coli) [µg/mL] | MIC90 (Staphylococcus aureus) [µg/mL] | IC50 [1] [µM] | half-life [2] [h] | Vd [3] [L/kg] | AUC [4] [ng·h/mL] | AUC(0-inf) [7] [ng·h/mL] | inhibition [8] [%] | inhibition [9] [%] | IC50 [10] [µM] | IC50 [11] [µM] | fAUC/MIC [12] | fAUC/MIC [13] | Compound | FC (Pseudomonas aeruginosa [5]) | FC (Pseudomonas aeruginosa [6]) | Activity (Canis familiaris) [%] |
| --- | --- | --- | --- | --- | --- | --- | --- | --- | --- | --- | --- | --- | --- | --- | --- | --- |
| < 0.06 | 1 (≈ 2.14 µM) | 0.003 | 10 | 4 | 12000 | 20100 | 7 | 32 | > 100 | > 100 | 23 | 12 | N[C@@H](Cn1c(=O)cnc2ccc(F)cc21)[C@H]1CC[C@H](NCc2ncc3c(n2)NC(=O)CO3)CC1 | 0.2 | 1.3 | 9 |
| 0.13 (≈ 0.28 µM) | 0.03 (≈ 0.0646 µM) | 0.0022 | 1.9 | 2 | 6800 | – | 99 | 77 | > 100 | > 100 | – | – | COc1ccc2ncc(=O)n(CCN3CCC(NCc4ccc5c(n4)NC(=O)CO5)CC3)c2c1 | – | – | – |
